# Experimental data collected from several papers.
# Protocols differ between the studies behind these lines.
# Organism: Escherichia coli
SMILES,assay,system,conditions,quantity,value
COc1c(C)c(OCc2ccccc2)c(C)c(O)c1C(=O)/C=C/c1ccccc1,"microbial killing, broth dilution",ATCC25922,,MBC,> 5000 µg/mL
COc1c(N2C[C@@H]3CCCN[C@@H]3C2)c(F)cc2c(=O)c(C(=O)O)cn(C3CC3)c12,microbial growth,"ATCC 8739, ATCC8739",,MIC90,0.06 µg/mL
COc1cc(C=CC(=O)CC(c2ccc(N(C)C)cc2)n2ccnc2)ccc1O (stereo not drawn),"microbial growth, disc diffusion",ATCC25922,250 µg/mL,inhibition zone,8 mm
Cc1ccc2nc(-c3ccco3)[nH]c2c1,"microbial growth, broth dilution",ATCC25922,,MIC,128 µg/mL
CC(C)Oc1c(NC(=O)c2ccc(NC(=O)[C@H](CC(N)=O)NC(=O)c3ccc(NC(=O)c4ccc(C#N)cc4)cc3)cc2)ccc(C(=O)NC2CCNCC2)c1O,microbial growth,DSM1116,,MIC,> 64 µg/mL
CCCCCCCCCC(=O)Oc1c(C)c(O)c(C(=O)/C=C/c2ccccc2)c(OC)c1C,"microbial killing, broth dilution",ATCC25922,,MBC,> 5000 µg/mL
Cc1ccc(C(C)C)cc1OCc1cn(-c2ccc([N+](=O)[O-])cc2)nn1,"microbial growth, broth dilution",ATCC25922,,IC50,532 µg/mL
Oc1ccc(-c2ccsc2)cc1O,microbial growth,AS19,10 h,IC50,29.9 µM
Clc1ccc(-n2cc(COc3cccc4cccnc34)nn2)cc1,"microbial growth, broth dilution",ATCC25922,,IC50,470 µg/mL
c1ccc2[nH]c(-c3ccncc3)nc2c1,"microbial growth, broth dilution",ATCC25922,,MIC,128 µg/mL
CN1CC(O)=C(C(=O)NC(C(=O)NC2C(=O)N3C2SC(C)(C)C3C(=O)O)c2ccccc2)C1=O (stereo not drawn),"microbial growth, well diffusion",BW25113,200 µM,inhibition zone,10.5 mm
O=C(Sc1cccccc1=O)c1ccc(C(F)(F)F)cc1,"microbial growth, broth dilution",ATCC35218,,MIC80,66.7 µM
N=C(N)c1ccccc1OCCCCCOc1ccccc1C(=N)N,"microbial growth, broth dilution",BW25113,,MIC,> 200 µg/mL
O=c1cccccc1Sc1cccccc1=O,"microbial growth, broth dilution",ATCC35218,,MIC80,13.2 µM
C[C@H]1NCc2cc(-c3ccc4c(=O)c(C(=O)O)cn(C5CC5)c4c3OC(F)F)ccc21,"microbial growth, broth dilution",,,MIC50,≤ 0.03 µg/mL
Cc1ccc2nc(-c3ccc([N+](=O)[O-])cc3)[nH]c2c1,"microbial growth, broth dilution",ATCC25922,,MIC,64 µg/mL
N=C(N)c1ccc(OCCSCCOc2ccc(C(=N)N)cc2)cc1,"microbial growth, broth dilution",BW25113,,MIC,> 200 µg/mL
COc1ccc(-n2cc(COC3=CC(=O)c4ccccc4C3=O)nn2)cc1,"microbial growth, broth dilution",ATCC25922,,IC50,314 µg/mL
CCCCCCCC(=O)Oc1c(C)c(O)c(C(=O)/C=C/c2ccccc2)c(OC)c1C,"microbial killing, broth dilution",ATCC25922,,MBC,> 5000 µg/mL
N=C(N)c1ccc(OCCC(CCOc2ccc(C(=N)N)cc2)c2ccccc2)cc1 (stereo not drawn),"microbial growth, broth dilution",ATCC25922,,MIC,> 200 µg/mL
CC(C)Oc1c(NC(=O)c2ccc(NC(=O)[C@H](CC(N)=O)NC(=O)c3ccc(NC(=O)c4ccc(C(F)(F)F)cc4)cc3)cc2)ccc(C(=O)Nc2ccc(C(=O)O)cc2)c1O,microbial growth,DSM1116,,MIC,0.5 µg/mL
C#CCCCCCCCCC=CCC(O)CC(O)CO (stereo not drawn),"microbial growth, broth dilution",ATCC35218,,IC50,> 200 µg/mL
CC(C)c1ccc(O)c(=O)cc1,"microbial growth, broth dilution",ATCC35218,,MIC80,58.1 µM
COc1c(C)c(OC(C)=O)c(C)c(OC(C)=O)c1C(=O)/C=C/c1ccccc1,"microbial killing, broth dilution",ATCC25922,,MBC,> 5000 µg/mL
CCCc1ccsc1-c1ccc(O)c(O)c1,microbial growth,AS19,10 h,IC50,15.4 µM
CC1(C)SC2C(NC(=O)C(NC(=O)C3=C(O)C(Cc4ccsc4)NC3=O)c3ccccc3)C(=O)N2C1C(=O)O (stereo not drawn),"microbial growth, well diffusion",BW25113,200 µM,inhibition zone,10 mm
Cc1ccc2nc(-c3ccc([N+](=O)[O-])cc3)n(Cc3ccccc3)c2c1,"microbial growth, broth dilution",ATCC25922,,MIC,64 µg/mL
C=CCCCCCCCCCCCC(O)CC(O)CO (stereo not drawn),"microbial growth, broth dilution",ATCC35218,,IC50,> 200 µg/mL
N=C(N)c1ccc(OCc2ccccc2COc2ccc(C(=N)N)cc2)cc1,"microbial growth, broth dilution",W3110,,MIC,> 200 µg/mL
Cc1ccc(C(C)C)cc1OCc1cn(-c2ccccc2)nn1,"microbial growth, broth dilution",ATCC25922,,IC50,249 µg/mL
CC1(C)S[C@@H]2[C@H](NC(=O)[C@H](N)c3ccccc3)C(=O)N2[C@H]1C(=O)O,"microbial growth, well diffusion",BW25113,200 µM,inhibition zone,14 mm
COc1cc(C=Cc2cc(-c3ccccc3)nc(O)n2)ccc1O,"microbial growth, disc diffusion",ATCC25922,500 µg/mL,inhibition zone,19.7 mm
COc1c(C)c(OC)c2c(c1C)OC(c1ccccc1)CC2=O (stereo not drawn),"microbial killing, broth dilution",ATCC25922,,MBC,> 5000 µg/mL
CC(C)Oc1c(NC(=O)c2ccc(NC(=O)[C@H](CC(N)=O)NC(=O)c3cccc(NC(=O)c4ccc(C#N)cc4)c3)cc2)ccc(C(=O)Nc2ccc(C(=O)O)cc2)c1O,microbial growth,DSM1116,,MIC,> 64 µg/mL
Cc1ccc(-n2cc(COc3cc(C(C)C)ccc3C)nn2)cc1,"microbial growth, broth dilution",ATCC25922,,IC50,289 µg/mL
N=C(N)c1cccc(OCc2ccc(COc3cccc(C(=N)N)c3)cc2)c1,"microbial growth, broth dilution",ATCC25922,,MIC,200 µg/mL
O=[N+]([O-])c1ccc(-n2cc(COc3cccc4cccnc34)nn2)cc1,"microbial growth, broth dilution",ATCC25922,,IC50,664 µg/mL
O=C(N/N=C/c1ccc([N+](=O)[O-])o1)c1ccc(O)cc1,microbial growth,ATCC35218,,MIC90,0.98 µg/mL
c1ccc(-n2cc(COc3cccc4cccnc34)nn2)cc1,"microbial growth, broth dilution",ATCC25922,,IC50,408 µg/mL
CC1(C)S[C@@H]2[C@H](NC(=O)[C@H](N)c3ccc(O)cc3)C(=O)N2[C@H]1C(=O)O,"microbial growth, disc diffusion",ATCC25922,250 µg/mL,inhibition zone,11.2 mm
O=C(N[C@H](CO)[C@H](O)c1ccc([N+](=O)[O-])cc1)C(Cl)Cl,microbial growth,"ATCC 8739, ATCC8739",,MIC90,3.9 µg/mL
Fc1ccc(-n2cc(COc3cccc4cccnc34)nn2)cc1,"microbial growth, broth dilution",ATCC25922,,IC50,405 µg/mL
